Published values of several laboratories.
Target: Tyrosine-protein kinase Lyn (LYN, Homo sapiens, UniProt P07948)

Compound	assay	setting	endpoint	value
O=C(Nc1cnn(-c2csc(C(=O)NC3COC3)c2)c1)Nc1ccccc1Cl	enzyme activity, inhibitor	5 µM	remaining activity	96.8%
CNCc1ccccc1-c1csc([C@H](C)Nc2nc(C)nc3cc(OC)c(OC)cc23)c1	cell-free assay, competition with immobilised ligand	1 µM	remaining binding	100%
CCN(CC)CCNC(=O)c1c(C)[nH]c(/C=C2\C(=O)Nc3ccc(F)cc32)c1C	enzyme activity, inhibitor	0.3 µM	inhibition	42%
CC(C)(C)c1nc(-c2cccc(NS(=O)(=O)c3c(F)cccc3F)c2F)c(-c2ccnc(N)n2)s1	enzyme activity, inhibitor, radiometric	1 µM	remaining activity	51%
CC(C)(O)[C@H]1CC[C@H](Nc2ccc3ncc(-c4cccc(C(F)(F)F)c4)n3n2)CC1	enzyme activity, inhibitor	1 µM	remaining activity	41.9%
CNCc1ccc(-c2cc(-c3nc(-c4ccc(S(=O)(=O)C(C)C)cc4)cnc3N)on2)cc1	enzyme activity, inhibitor	0.4 µM	inhibition	13%
O=C1c2ccccc2-c2n[nH]c3cccc1c23	enzyme activity, inhibitor	0.5 µM	activity vs control	97%
CNC(=O)c1cc(Oc2ccc(NC(=O)Nc3ccc(Cl)c(C(F)(F)F)c3)cc2)ccn1	enzyme activity, inhibitor	0.3 µM	inhibition	10%
O=C(N1CCS(=O)(=O)CC1)N1C[C@H](c2ccc(OC(F)(F)F)cc2)C[C@H](c2nc(C3CC3)no2)C1	cell-free assay, competition with immobilised ligand	1 µM	remaining binding	85%
CC1(C)NC(=O)c2[nH]c3c(Cl)c(Cl)ccc3c2C1C#N (stereo not drawn)	thermal stability, DSF	10 µM	ΔTm	0.2 °C
Cc1cc(NC(=O)c2cccc3cc(-c4cccc5[nH]nc(N)c45)ccc23)ccc1F	enzyme activity, inhibitor	0.1 µM	activity vs control	88%
Cc1ccc(Nc2nccc(N(C)c3ccc4c(C)n(C)nc4c3)n2)cc1S(N)(=O)=O	enzyme activity, inhibitor	0.5 µM	remaining activity	52.1%
Cn1c2c(Cl)c(Cl)ccc2c2cc(N)[nH]c(=O)c21	thermal stability, DSF	10 µM	ΔTm	0.3 °C
CS(=O)(=O)c1cc(C2(NC(=O)c3cncc4c3cnn4-c3ccc(F)cc3)CC2)ccn1	cell-free assay, competition with immobilised ligand	1 µM	remaining binding	100%
C=CC(=O)Nc1cc(Nc2nccc(Nc3cc(Cl)c(F)cc3C(C)(C)O)n2)c(OC)cc1N1CC[C@@H](N(C)C)C1	enzyme activity, inhibitor	1 µM	inhibition	44%
Cn1c2c(c3ccc(Cl)c(Cl)c31)C(C#N)C1(CCNCC1)NC2=O (racemic)	thermal stability, DSF	10 µM	ΔTm	0.2 °C
CN(C)S(=O)(=O)c1ccc2c(c1)/C(=C/c1cc3c([nH]1)CCCC3)C(=O)N2	cell-free assay	0.5 µM	remaining signal	16.2%
CC(C)(O)c1cncc(-c2nc3ccc(F)cc3n2C2CC2)c1	cell-free assay, competition with immobilised ligand	1 µM	remaining binding	100%

Compound	assay	setting	endpoint	value
Cc1ccc(-n2nc(C(C)(C)C)cc2NC(=O)Nc2ccc(OCCN3CCOCC3)c3ccccc23)cc1	enzyme activity, inhibitor	10 µM	inhibition	81%
Cn1c2c(c3ccc(Cl)c(Cl)c31)C(C#N)C1(CCOCC1)NC2=O (stereo not drawn)	thermal stability, DSF	10 µM	ΔTm	-0.2 °C
Cn1nc(C(F)(F)F)cc1-c1cnc(N2CCc3cc(S(=O)(=O)Nc4c(F)cc(Cl)cc4F)cc(N4CCCC4=O)c32)nc1	cell-free assay, competition with immobilised ligand	1 µM	remaining binding	100%
COc1ccc(COc2ccc(Cc3cnc(N)nc3N)cc2OC)cc1	cell-free assay	0.5 µM	remaining signal	99.9%
Cc1c(NC(=O)c2cc(C(N)=O)nc3cc(F)ccc23)c(C(F)(F)F)nn1Cc1ccc(C#N)cc1	cell-free assay, competition with immobilised ligand	1 µM	remaining binding	100%
Cn1c2c(c3ccc(Cl)c(Cl)c31)C(C#N)C1(CCN(C(=O)OC(C)(C)C)CC1)NC2=O (racemic)	thermal stability, DSF	10 µM	ΔTm	0 °C
O=C(Nc1cnn(-c2csc(C(=O)NC3COC3)c2)c1)Nc1c(F)cccc1Cl	enzyme activity, inhibitor	5 µM	remaining activity	95.3%
CN(C)C(=O)Cn1cc(-c2nc(C3(c4ccc(-c5cnc(N)nc5)cc4)CC3)no2)cn1	cell-free assay, competition with immobilised ligand	1 µM	remaining binding	79%
CCN(CC)CCNC(=O)c1c(C)[nH]c(/C=C2\C(=O)Nc3ccc(Cl)cc32)c1C	enzyme activity, inhibitor	0.5 µM	remaining activity	6.34%
CCN(CC)c1ccc(C2=NNC(=O)CC2C)cc1[N+](=O)[O-] (stereo not drawn)	enzyme activity, inhibitor	10 µM	remaining activity	114%
Cn1c2c(c3ccc(Cl)c(Cl)c31)C(C#N)C(C)(C)NC2=O (stereo not drawn)	thermal stability, DSF	10 µM	ΔTm	0.1 °C
O=C1Nc2ccc(Cl)cc2C1=Cc1cc(Cl)c(O)c(Cl)c1	cell-free assay	0.5 µM	remaining signal	81.6%
CNc1cccc2cc(C(=O)Nc3ccc(C(=O)O)cc3)c(=O)[nH]c12	enzyme activity, inhibitor	10 µM	inhibition	-4.6%
Cc1ccc(C(=O)NCc2ccsc2)cc1C#Cc1cn(C(C)C)c2ncnc(N)c12	enzyme activity, inhibitor	1 µM	activity vs control	0%
CN1CCC2(CC1)NC(=O)c1c(c3ccc(Cl)c(Cl)c3n1C)C2C#N (racemic)	thermal stability, DSF	10 µM	ΔTm	-0.1 °C
COc1cc2c(N3CCN(C(=O)Nc4ccc(OC(C)C)cc4)CC3)ncnc2cc1OCCCN1CCCCC1	cell-free assay	0.5 µM	remaining signal	95.6%
CC1=C(C#N)[C@@H](c2ccc3[nH]nc(C)c3c2)C(C#N)=C(c2ccc(Cl)cc2)N1	cell-free assay, competition with immobilised ligand	1 µM	remaining binding	96.8%
Nc1ncnc2occ(-c3ccc(NC(=O)Nc4cc(C(F)(F)F)ccc4F)cc3)c12	enzyme activity, inhibitor	20 µM	remaining activity	1.4%
